Results from ChEMBL document CHEMBL1140331, “Iterative approach to the discovery of novel degarelix analogues: substitutions at positions 3, 7, and 8. Part II” (J Med Chem, 2005).
*1 amine or outer side, *2 acyl side, *3 side chain or, on linkers, in order; H or OH if unused. Where a SMILES comes first, the peptide text is derived from it. [ ]: non-standard residue; d: D form. The star is where a group is joined. Phe(4-NH(5-NH2triazol-3-yl)) = Nc1nc(Nc2ccc(C[C@H](N)C(=O)O)cc2)n[nH]1; X1 = Nc1nc(Nc2ccc(C[C@@H](N[*:1])C(=O)[*:2])cc2)n[nH]1; dPhe(4-NHCONH2) = NC(=O)Nc1ccc(C[C@@H](N)C(=O)O)cc1; Dihydroorotyl(S) = O=C1C[C@@H](C(=O)*)NC(=O)N1; dPhe(4-Cl) = N[C@H](Cc1ccc(Cl)cc1)C(=O)O; Phe(4-NH2) = Nc1ccc(C[C@H](N)C(=O)O)cc1; d2Nal = N[C@H](Cc1ccc2ccccc2c1)C(=O)O; Lys(iPr) = CC(C)NCCCC[C@H](N)C(=O)O; d3Pal = N[C@H](Cc1cccnc1)C(=O)O

These compounds were tested against T1, Gonadotropin-releasing hormone receptor (Homo sapiens, UniProt P30968) (assay: Antagonism of GnRH response in HEK293 cells expressing human GnRH receptor). Conditions: not given.
T1 sequence (P30968 whole entry): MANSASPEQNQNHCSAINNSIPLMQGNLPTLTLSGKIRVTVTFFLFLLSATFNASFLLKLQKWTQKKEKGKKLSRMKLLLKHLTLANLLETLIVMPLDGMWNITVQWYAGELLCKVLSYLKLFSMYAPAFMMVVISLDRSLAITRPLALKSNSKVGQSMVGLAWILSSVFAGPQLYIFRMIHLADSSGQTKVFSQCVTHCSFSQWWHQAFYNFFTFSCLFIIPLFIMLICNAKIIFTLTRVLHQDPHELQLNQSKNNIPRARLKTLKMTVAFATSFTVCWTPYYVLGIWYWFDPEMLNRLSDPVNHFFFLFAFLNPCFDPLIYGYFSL
Format: functional, cell-based
Outline: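 HEK293 cells stably carrying cloned human GnRH receptor and luciferase reporter under LH α-subunit promoter; cultured in phenol red-free DMEM, 10% FBS, G418 0.4 mg/mL; plated 5×10^4 cells/well, overnight 37 °C. Compound (11 half-log concentrations, duplicate, 1% DMSO) preincubated 10 min, then GnRH 1 nM final, ≥5 h; luminescence read; % of control cps (blank-subtracted) gives IC50.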

Structure (SMILES)	IC50 [nM]
CC(=O)N[C@H](Cc1ccc2ccccc2c1)C(=O)N[C@H](Cc1ccc(Cl)cc1)C(=O)N[C@H](Cc1cccnc1)C(=O)N[C@@H](CO)C(=O)N[C@@H](Cc1ccc(NC(=O)[C@@H]2CC(=O)NC(=O)N2)cc1)C(=O)N[C@H](Cc1ccc(NC(N)=O)cc1)C(=O)N[C@@H](Cc1c[nH]cn1)C(=O)N[C@@H](CCCCNC(C)C)C(=O)N1CCC[C@H]1C(=O)N[C@H](C)C(N)=O	10.6
CC(=O)N[C@H](Cc1ccc2ccccc2c1)C(=O)N[C@H](Cc1ccc(Cl)cc1)C(=O)N[C@H](Cc1cccnc1)C(=O)N[C@@H](CO)C(=O)N[C@@H](Cc1ccc(NC(=O)[C@@H]2CC(=O)NC(=O)N2)cc1)C(=O)N[C@H](Cc1ccc(NC(N)=O)cc1)C(=O)N(C)[C@@H](CC(C)C)C(=O)N[C@@H](CCCCNC(C)C)C(=O)N1CCC[C@H]1C(=O)N[C@H](C)C(N)=O	1.47
CC(=O)N[C@H](Cc1ccc2ccccc2c1)C(=O)N[C@H](Cc1ccc(Cl)cc1)C(=O)N[C@H](Cc1cccnc1)C(=O)N[C@@H](CO)C(=O)N[C@@H](Cc1ccc(NC(=O)[C@@H]2CC(=O)NC(=O)N2)cc1)C(=O)N[C@H](Cc1ccc(NC(N)=O)cc1)C(=O)N[C@@H](CC(C)C)C(=O)N(C)[C@@H](CCCCNC(C)C)C(=O)N1CCC[C@H]1C(=O)N[C@H](C)C(N)=O	52.2
CNC(=O)C[C@H](NC(=O)[C@@H](Cc1ccc(NC(N)=O)cc1)NC(=O)[C@H](Cc1ccc(NC(=O)[C@@H]2CC(=O)NC(=O)N2)cc1)NC(=O)[C@H](CO)NC(=O)[C@@H](Cc1cccnc1)NC(=O)[C@@H](Cc1ccc(Cl)cc1)NC(=O)[C@@H](Cc1ccc2ccccc2c1)NC(C)=O)C(=O)N[C@@H](CCCCNC(C)C)C(=O)N1CCC[C@H]1C(=O)N[C@H](C)C(N)=O	25.8
CC(=O)N[C@H](Cc1ccc2ccccc2c1)C(=O)N[C@H](Cc1ccc(Cl)cc1)C(=O)N[C@H](Cc1cccnc1)C(=O)N[C@@H](CO)C(=O)N[C@@H](Cc1ccc(NC(=O)[C@@H]2CC(=O)NC(=O)N2)cc1)C(=O)N[C@H](Cc1ccc(NC(N)=O)cc1)C(=O)N[C@@H](CC(C)C)C(=O)N[C@@H](CCCCNC1CCCCC1)C(=O)N1CCC[C@H]1C(=O)N[C@H](C)C(N)=O	1.5
CC(=O)N[C@H](Cc1ccc2ccccc2c1)C(=O)N[C@H](Cc1ccc(Cl)cc1)C(=O)N[C@H](Cc1cccnc1)C(=O)N[C@@H](CO)C(=O)N[C@@H](Cc1ccc(NC(=O)[C@@H]2CC(=O)NC(=O)N2)cc1)C(=O)N[C@H](Cc1ccc(NC(N)=O)cc1)C(=O)N[C@@H](CC(=O)N(C)C)C(=O)N[C@@H](CCCCNC(C)C)C(=O)N1CCC[C@H]1C(=O)N[C@H](C)C(N)=O	48.9
CC(=O)N[C@H](Cc1ccc2ccccc2c1)C(=O)N[C@H](Cc1ccc(Cl)cc1)C(=O)N[C@H](CNCc1ccccn1)C(=O)N[C@@H](CO)C(=O)N[C@@H](Cc1ccc(NC(=O)[C@@H]2CC(=O)NC(=O)N2)cc1)C(=O)N[C@H](Cc1ccc(NC(N)=O)cc1)C(=O)N[C@@H](CC(C)C)C(=O)N[C@@H](CCCCNC(C)C)C(=O)N1CCC[C@H]1C(=O)N[C@H](C)C(N)=O	2.71
CC(=O)N[C@H](Cc1ccc2ccccc2c1)C(=O)N[C@H](Cc1ccc(Cl)cc1)C(=O)N[C@H](Cc1cccnc1)C(=O)N[C@@H](CO)C(=O)N[C@@H](Cc1ccc(NC(=O)[C@@H]2CC(=O)NC(=O)N2)cc1)C(=O)N[C@H](Cc1ccc(NC(N)=O)cc1)C(=O)N[C@@H](CC(N)=O)C(=O)N[C@@H](CCCCNC(C)C)C(=O)N1CCC[C@H]1C(=O)N[C@H](C)C(N)=O	9.18
CC(=O)N[C@H](Cc1ccc2ccccc2c1)C(=O)N[C@H](Cc1ccc(Cl)cc1)C(=O)N[C@H](Cc1cccnc1)C(=O)N[C@@H](CO)C(=O)N[C@@H](Cc1ccc(NC(=O)[C@@H]2CC(=O)NC(=O)N2)cc1)C(=O)N[C@H](Cc1ccc(NC(N)=O)cc1)C(=O)N[C@@H](Cc1ccc(O)cc1)C(=O)N[C@@H](CCCCNC(C)C)C(=O)N1CCC[C@H]1C(=O)N[C@H](C)C(N)=O	2.85
CC(=O)N[C@H](Cc1ccc2ccccc2c1)C(=O)N[C@H](Cc1ccc(Cl)cc1)C(=O)N[C@H](Cc1cccnc1)C(=O)N[C@@H](CO)C(=O)N[C@@H](Cc1ccc(Nc2n[nH]c(N)n2)cc1)C(=O)N[C@H](Cc1ccc(Nc2n[nH]c(N)n2)cc1)C(=O)N[C@@H](CC(C)C)C(=O)N[C@@H](CCCCNC(C)C)C(=O)N1CCC[C@H]1C(=O)N[C@H](C)C(N)=O [PRAZARELIX ACETATE] (Ac-[d2Nal][dPhe(4-Cl)][d3Pal]S[Phe(4-NH(5-NH2triazol-3-yl))][X1]L[Lys(iPr)]P[dA]-NH2)	1.4

The remaining lines, values ahead:

IC50 [nM]	Structure (SMILES)
2.11	C#CC[C@H](NC(=O)[C@@H](Cc1ccc(NC(N)=O)cc1)NC(=O)[C@H](Cc1ccc(NC(=O)[C@@H]2CC(=O)NC(=O)N2)cc1)NC(=O)[C@H](CO)NC(=O)[C@@H](Cc1cccnc1)NC(=O)[C@@H](Cc1ccc(Cl)cc1)NC(=O)[C@@H](Cc1ccc2ccccc2c1)NC(C)=O)C(=O)N[C@@H](CCCCNC(C)C)C(=O)N1CCC[C@H]1C(=O)N[C@H](C)C(N)=O
1.72	CC(=O)N[C@H](Cc1ccc2ccccc2c1)C(=O)N[C@H](Cc1ccc(Cl)cc1)C(=O)N[C@H](Cc1cccnc1)C(=O)N[C@@H](CO)C(=O)N[C@@H](Cc1ccc(NC(=O)[C@@H]2CC(=O)NC(=O)N2)cc1)C(=O)N[C@H](Cc1ccc(NC(N)=O)cc1)C(=O)N[C@@H](CC(C)C)C(=O)N[C@@H](CCCNC(C)C)C(=O)N1CCC[C@H]1C(=O)N[C@H](C)C(N)=O
1.38	CC(=O)N[C@H](Cc1ccc2ccccc2c1)C(=O)N[C@H](Cc1ccc(Cl)cc1)C(=O)N[C@H](Cc1cccnc1)C(=O)N[C@@H](CO)C(=O)N[C@@H](Cc1ccc(NC(=O)[C@@H]2CC(=O)NC(=O)N2)cc1)C(=O)N[C@H](Cc1ccc(NC(N)=O)cc1)C(=O)N[C@@H](CC(C)C)C(=O)N[C@@H](CCCNC(=O)CNC(C)C)C(=O)N1CCC[C@H]1C(=O)N[C@H](C)C(N)=O
178	CC(=O)N[C@H](Cc1ccc2ccccc2c1)C(=O)N[C@H](Cc1ccc(Cl)cc1)C(=O)N[C@H](Cc1cccnc1)C(=O)N[C@@H](CO)C(=O)N[C@@H](Cc1ccc(NC(=O)[C@@H]2CC(=O)NC(=O)N2)cc1)C(=O)N[C@H](Cc1ccc(NC(N)=O)cc1)C(=O)N[C@@H](CS)C(=O)N[C@@H](CCCCNC(C)C)C(=O)N1CCC[C@H]1C(=O)N[C@H](C)C(N)=O
1.85	CC(=O)N[C@H](Cc1ccc2ccccc2c1)C(=O)N[C@H](Cc1ccc(Cl)cc1)C(=O)N[C@H](Cc1cccnc1)C(=O)N[C@@H](CO)C(=O)N[C@@H](Cc1ccc(NC(=O)[C@@H]2CC(=O)NC(=O)N2)cc1)C(=O)N(C)[C@H](Cc1ccc(NC(N)=O)cc1)C(=O)N[C@@H](CC(C)C)C(=O)N[C@@H](CCCCNC(C)C)C(=O)N1CCC[C@H]1C(=O)N[C@H](C)C(N)=O
1.98	CC(=O)N[C@H](Cc1ccc2ccccc2c1)C(=O)N[C@H](Cc1ccc(Cl)cc1)C(=O)N[C@H](Cc1cccnc1)C(=O)N[C@@H](CO)C(=O)N[C@@H](Cc1ccc(NC(=O)[C@@H]2CC(=O)NC(=O)N2)cc1)C(=O)N[C@H](Cc1ccc(NC(N)=O)cc1)C(=O)N[C@@H](CC(C)C)C(=O)N[C@@H](CNC(=O)CCNC(C)C)C(=O)N1CCC[C@H]1C(=O)N[C@H](C)C(N)=O
1.64	CC(=O)N[C@H](Cc1ccc2ccccc2c1)C(=O)N[C@H](Cc1ccc(Cl)cc1)C(=O)N[C@H](Cc1cccnc1)C(=O)N[C@@H](CO)C(=O)N[C@@H](Cc1ccc(NC(=O)[C@@H]2CC(=O)NC(=O)N2)cc1)C(=O)N[C@H](Cc1ccc(NC(N)=O)cc1)C(=O)N[C@@H](CC(C)C)C(=O)N[C@@H](CCCCNC(C)C)C(=O)N1CCC[C@H]1C(=O)N[C@H](C)C(N)=O [DEGARELIX] (Ac-[d2Nal][dPhe(4-Cl)][d3Pal]S[Phe(4-NH2)](Dihydroorotyl(S))[dPhe(4-NHCONH2)]L[Lys(iPr)]P[dA]-NH2)

Same assay, conditions: hek293

IC50 [nM]	Structure (SMILES)
2.01	CC(=O)N[C@H](Cc1ccc2ccccc2c1)C(=O)N[C@H](Cc1ccc(Cl)cc1)C(=O)N[C@H](Cc1cccnc1)C(=O)N[C@@H](CO)C(=O)N[C@@H](Cc1ccc(NC(=O)[C@@H]2CC(=O)NC(=O)N2)cc1)C(=O)N[C@H](Cc1ccc(NC(N)=O)cc1)C(=O)N[C@@H](CC(C)C)C(=O)N[C@@H](CN[C@H](C(=O)O)C1CCCCC1)C(=O)N1CCC[C@H]1C(=O)N[C@H](C)C(N)=O
5.31	CC(=O)N[C@H](Cc1ccc2ccccc2c1)C(=O)N[C@H](Cc1ccc(Cl)cc1)C(=O)N[C@H](CN(Cc1ccccn1)Cc1ccccn1)C(=O)N[C@@H](CO)C(=O)N[C@@H](Cc1ccc(NC(=O)[C@@H]2CC(=O)NC(=O)N2)cc1)C(=O)N[C@H](Cc1ccc(NC(N)=O)cc1)C(=O)N[C@@H](CC(C)C)C(=O)N[C@@H](CCCCNC(C)C)C(=O)N1CCC[C@H]1C(=O)N[C@H](C)C(N)=O
1.77	CC(=O)N[C@H](Cc1ccc2ccccc2c1)C(=O)N[C@H](Cc1ccc(Cl)cc1)C(=O)N[C@@H](Cc1cccnc1)C(=O)N[C@@H](CO)C(=O)N[C@@H](Cc1ccc(NC(=O)[C@@H]2CC(=O)NC(=O)N2)cc1)C(=O)N[C@@H](Cc1ccc(NC(N)=O)cc1)C(=O)N[C@@H](CC(C)C)C(=O)N[C@@H](CCNC(C(=O)O)C1CCCCC1)C(=O)N1CCC[C@H]1C(=O)N[C@H](C)C(N)=O (some centres not stated)
3.79	CC(=O)N[C@H](Cc1ccc2ccccc2c1)C(=O)N[C@H](Cc1ccc(Cl)cc1)C(=O)N[C@H](CCNCc1ccccn1)C(=O)N[C@@H](CO)C(=O)N[C@@H](Cc1ccc(NC(=O)[C@@H]2CC(=O)NC(=O)N2)cc1)C(=O)N[C@H](Cc1ccc(NC(N)=O)cc1)C(=O)N[C@@H](CC(C)C)C(=O)N[C@@H](CCCCNC(C)C)C(=O)N1CCC[C@H]1C(=O)N[C@H](C)C(N)=O
1.77	CC(=O)N[C@H](Cc1ccc2ccccc2c1)C(=O)N[C@H](Cc1ccc(Cl)cc1)C(=O)N[C@@H](Cc1cccnc1)C(=O)N[C@@H](CO)C(=O)N[C@@H](Cc1ccc(NC(=O)[C@@H]2CC(=O)NC(=O)N2)cc1)C(=O)N[C@@H](Cc1ccc(NC(N)=O)cc1)C(=O)N[C@@H](CC(C)C)C(=O)N[C@@H](CCCNC(=O)[C@H]1CC(=O)NC(=O)N1)C(=O)N1CCC[C@H]1C(=O)N[C@H](C)C(N)=O
